pEC50, pKi: −log10 of the molar value.
Columns and labels:
[1] = Selectivity measured as CB2/CB1
Rattus norvegicus [2] = organism: Rattus norvegicus; test: Maximum concentration based on [35S]GTP-gamma-S binding assay in rat membranes; type: functional
Rattus norvegicus [3] = organism: Rattus norvegicus; test: The effective concentration using [35S]GTP-gamma-S binding assay in rat membranes; type: functional
[4] = biological target: T1, Cannabinoid receptor (Mus musculus) (UniProt P47746+P47936); test: Dissociation Constant in Mouse isolated vas deferens at 31.6 nM of compound using cannabinoid receptor agonist WIN-55 212-2
T1 sequence (P47746 whole entry, looked up): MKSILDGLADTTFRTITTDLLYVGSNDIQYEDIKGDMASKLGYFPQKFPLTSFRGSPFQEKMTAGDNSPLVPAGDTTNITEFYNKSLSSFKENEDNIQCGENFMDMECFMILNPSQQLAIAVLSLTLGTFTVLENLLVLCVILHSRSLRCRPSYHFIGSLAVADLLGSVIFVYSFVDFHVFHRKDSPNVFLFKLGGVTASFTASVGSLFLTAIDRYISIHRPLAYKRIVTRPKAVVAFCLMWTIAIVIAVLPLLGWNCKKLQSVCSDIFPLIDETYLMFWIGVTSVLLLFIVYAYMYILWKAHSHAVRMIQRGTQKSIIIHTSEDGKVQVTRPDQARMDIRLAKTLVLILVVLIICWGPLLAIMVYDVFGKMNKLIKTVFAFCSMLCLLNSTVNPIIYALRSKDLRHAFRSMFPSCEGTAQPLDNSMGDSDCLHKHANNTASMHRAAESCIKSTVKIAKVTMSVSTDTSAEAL
T1 sequence (P47936 whole entry, looked up): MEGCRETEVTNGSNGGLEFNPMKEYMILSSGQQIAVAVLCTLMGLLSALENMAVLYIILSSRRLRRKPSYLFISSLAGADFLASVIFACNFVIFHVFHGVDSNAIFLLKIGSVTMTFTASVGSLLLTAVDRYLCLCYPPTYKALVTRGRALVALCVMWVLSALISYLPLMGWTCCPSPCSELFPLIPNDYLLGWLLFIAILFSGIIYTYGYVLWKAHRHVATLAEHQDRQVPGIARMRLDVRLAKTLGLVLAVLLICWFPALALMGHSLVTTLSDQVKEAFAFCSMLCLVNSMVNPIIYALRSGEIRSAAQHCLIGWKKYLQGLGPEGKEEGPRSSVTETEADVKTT

Cannabinoid receptor 1 [5] = biological target: T2, Cannabinoid receptor 1 (Rattus norvegicus, UniProt P20272); test: Binding affinity in a competition assay by displacement of [3H]- SR-141716 from Cannabinoid receptor 1 in rat whole brain membrane preparation; type: cell membranes
T2 sequence (P20272 whole entry): as the sequence (P47746 whole entry, looked up) above, with D95E counted along it

Cannabinoid receptor 2 = Cannabinoid receptor 2 (Homo sapiens, UniProt P34972); test: Binding affinity at cannabinoid receptor 2 in a competition assay with [3H]CP-55940 as radioligand
Chain of Cannabinoid receptor 2 (P34972 whole entry): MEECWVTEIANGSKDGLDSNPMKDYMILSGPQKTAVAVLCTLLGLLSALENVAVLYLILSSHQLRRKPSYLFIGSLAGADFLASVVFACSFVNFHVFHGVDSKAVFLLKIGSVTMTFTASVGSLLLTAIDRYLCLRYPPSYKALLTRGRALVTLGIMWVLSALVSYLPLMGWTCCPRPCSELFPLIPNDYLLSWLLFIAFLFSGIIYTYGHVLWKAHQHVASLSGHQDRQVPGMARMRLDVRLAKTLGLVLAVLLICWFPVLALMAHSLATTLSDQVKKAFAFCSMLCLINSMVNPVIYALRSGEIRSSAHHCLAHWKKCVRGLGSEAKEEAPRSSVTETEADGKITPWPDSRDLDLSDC

Cannabinoid receptor 1 [6] = biological target: T2, Cannabinoid receptor 1; test: Binding affinity in a competition assay by displacement of [3H]CP-55940 from Cannabinoid receptor 1 in rat whole brain membrane preparation; type: cell membranes
[7] = biological target: T1, Cannabinoid receptor (Mus musculus); test: Dissociation Constant in Mouse isolated vas deferens at 316 nM of compound using cannabinoid receptor agonist WIN-55 212-2; type: functional, tissue-based
Summary of the method: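 Vasa deferentia from MF1 mice (26–44 g) were electrically stimulated in an organ bath until twitches were stable. Percent twitch inhibition was measured. KB came from a single concentration ratio via (x−1)=B/KB, with ratios from (2+2) parallel line assays. Results are means with 95% confidence limits.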

[8] = biological target: T1, Cannabinoid receptor (Mus musculus); test: Dissociation Constant in Mouse isolated vas deferens at 316 nM of compound using cannabinoid receptor agonist WIN-55 212-2 (95% confidence limits); type: functional, tissue-based
Summary of the method: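 Vasa deferentia from albino MF1 mice (26–44 g) in organ bath, electrically stimulated until twitch amplitude stable. Antagonist (DMSO vehicle) added 30 min before cumulative agonist additions at 5 min intervals, stimulating final 2 min of each. Inhibition relative to pre-agonist twitch; KB from single concentration ratio, (x − 1) = B/KB, via (2 + 2) parallel line assay; 95% confidence limits; n = 5 or 6.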

| SMILES | Selectivity [1] | Emax (Rattus norvegicus [2]) | pEC50 (Rattus norvegicus [3]) | further results |
| --- | --- | --- | --- | --- |
| Cc1c(C(=O)NCCCCO)nn(-c2ccc(Cl)cc2Cl)c1-c1ccc(Cl)cc1 |  | -79.5 | 3.52 |  |
| Cc1c(C(=O)N[C@H](C)CO)nn(-c2ccc(Cl)cc2Cl)c1-c1ccc(Cl)cc1 | 15 | -83 | 3.53 | pKi (Cannabinoid receptor 1 [5]): 7.00; pKi (Cannabinoid receptor 2): 5.75; pKi (Cannabinoid receptor 1 [6]): 6.93 |
| CNNC(=O)c1nn(-c2ccc(Cl)cc2Cl)c(-c2ccc(Cl)cc2)c1C |  |  | 1.92 |  |
| Cc1c(C(=O)NO)nn(-c2ccc(Cl)cc2Cl)c1-c1ccc(Cl)cc1 | 5 |  |  |  |
| CCCCCNC(=O)c1nn(-c2ccc(Cl)cc2Cl)c(-c2ccc(Cl)cc2)c1C |  | -7.4 | 5.28 |  |
| Cc1c(C(=O)NN)nn(-c2ccc(Cl)cc2Cl)c1-c1ccc(Cl)cc1 | 32 | -71.7 | 3.38 |  |
| Cc1c(C(=O)N[C@@H](C)CO)nn(-c2ccc(Cl)cc2Cl)c1-c1ccc(Cl)cc1 | 50 | -83.8 | 3.53 | pKi (Cannabinoid receptor 1 [5]): 6.91; pKi (Cannabinoid receptor 2): 5.23; pKi (Cannabinoid receptor 1 [6]): 6.93 |
| CCNNC(=O)c1nn(-c2ccc(Cl)cc2Cl)c(-c2ccc(Cl)cc2)c1C |  |  | 3.31 |  |
| Cc1c(C(=O)NCCO)nn(-c2ccc(Cl)cc2Cl)c1-c1ccc(Cl)cc1 | 11 | -76.5 | 2.78 |  |

The next lines start with results.

| Selectivity [1] | Emax (Rattus norvegicus [2]) | pEC50 (Rattus norvegicus [3]) | SMILES | further results |
| --- | --- | --- | --- | --- |
| 67 | -46.9 | 4.52 | CCNC(=O)c1nn(-c2ccc(Cl)cc2Cl)c(-c2ccc(Cl)cc2)c1C |  |
| 8 | -83.3 | 3.62 | Cc1c(C(=O)NCCCO)nn(-c2ccc(Cl)cc2Cl)c1-c1ccc(Cl)cc1 |  |
| 59 | -46.4 | 4.80 | Cc1c(C(=O)NC(C)C)nn(-c2ccc(Cl)cc2Cl)c1-c1ccc(Cl)cc1 |  |
| 378 | -13 | 4.53 | CCCCCCNC(=O)c1nn(-c2ccc(Cl)cc2Cl)c(-c2ccc(Cl)cc2)c1C | Kb [4]: 0.0154 µM |
| 61 | -11 | 5.12 | Cc1c(C(=O)NCC(C)C)nn(-c2ccc(Cl)cc2Cl)c1-c1ccc(Cl)cc1 | Kb [7]: 0.0212 µM |
| 93 | -22.1 | 4.59 | Cc1c(C(=O)NC2CCCCC2)nn(-c2ccc(Cl)cc2Cl)c1-c1ccc(Cl)cc1 |  |
| 119 | -38.5 | 5.07 | CCCCNC(=O)c1nn(-c2ccc(Cl)cc2Cl)c(-c2ccc(Cl)cc2)c1C |  |
| 105 | -76.3 | 4.41 | Cc1c(C(=O)NN2CCOCC2)nn(-c2ccc(Cl)cc2Cl)c1-c1ccc(Cl)cc1 | Kb [8]: 0.0125 µM |
| 99 | -35.7 | 4.95 | CCCNC(=O)c1nn(-c2ccc(Cl)cc2Cl)c(-c2ccc(Cl)cc2)c1C |  |
